SF1 activator – activates the human nuclear receptor SF-1; Q13285; CHO-K1 Gal4-SF-1 LBD luciferase reporter; % increase over DMSO SF-1-specific signal; activation, % at 10 µM; 65,000 tested, 1.9% active;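 active = activation above the mean activation of all tested compounds plus 3 SD, cut at about 50% in these data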
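material = CHO-K1 cells with Gal4–hSF-1 LBD chimera plus Gal4-driven luciferase | compound = 10 µM single point, 1% DMSO | incubation = 20 h compound exposure at 37 °C after 1 h cell settling | measured by = SteadyLite luciferase luminescence | evaluation = percent activation relative to DMSO median and mock-transfected background | control set = DMSO negative control and −SF1 background wells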
D1 allo mod – allosteric modulators of human D1 dopamine receptor; HEK293 D1, CRE-luciferase, dopamine EC30 potentiation; actives deviate in either direction; B-score at 10 µM; 58,000 tested, 5.9% active; P21728;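 active = luminescence count or its row- and column-corrected plate score outside the 99.7% band of the plate's sample wells, on either side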
M1 ag – agonists of M1 muscarinic receptor; 64,000 tested, 3% active; B-score at 10 µM; AID 626; CHO-M1 cells, Fluo-4 calcium fluorescence, agonist mode; hits give high values;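 active = fluorescence rise, raw or as B-score row- and column-corrected plate score, outside the 99.7% band of its plate's samples, either direction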
HePTP inh – blocks human HePTP tyrosine phosphatase; P35236; recombinant HePTP phosphatase activity, OD absorbance; inhibition, % at 20 µM; 110,000 tested, 0.64% active; in the data active = inhibition above about 50%;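 also: plate controls were vehicle for no effect and reference inhibitor for full effect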
RORA act – activators of human nuclear receptor RORA. 65,000 tested, 1.5% active. activation, % at 10 µM. CHO-K1 Gal4-RORA LBD luciferase reporter, luminescence; percent increase over mock-subtracted basal signal. AID 560. P35398;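 active = activation above the mean of all tested compounds plus 3 SD, cut at about 49% in these data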;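 also: 0% = DMSO-treated RORA cells and 100% = added signal equal to DMSO minus mock-transfected cells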
M1 antag – blocks the rat M1 muscarinic receptor response to acetylcholine. 64,000 tested, 3.4% active. P08482. B-score at 10 µM. CHO-M1 cells, Fluo-4 calcium, ACh EC80 antagonist mode; hits give low values;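 active = calcium fluorescence response, raw or row-and-column corrected B-score, differing from the plate sample mean either way at a set confidence level, mostly lower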
Target sequence (P08482 whole entry, looked up): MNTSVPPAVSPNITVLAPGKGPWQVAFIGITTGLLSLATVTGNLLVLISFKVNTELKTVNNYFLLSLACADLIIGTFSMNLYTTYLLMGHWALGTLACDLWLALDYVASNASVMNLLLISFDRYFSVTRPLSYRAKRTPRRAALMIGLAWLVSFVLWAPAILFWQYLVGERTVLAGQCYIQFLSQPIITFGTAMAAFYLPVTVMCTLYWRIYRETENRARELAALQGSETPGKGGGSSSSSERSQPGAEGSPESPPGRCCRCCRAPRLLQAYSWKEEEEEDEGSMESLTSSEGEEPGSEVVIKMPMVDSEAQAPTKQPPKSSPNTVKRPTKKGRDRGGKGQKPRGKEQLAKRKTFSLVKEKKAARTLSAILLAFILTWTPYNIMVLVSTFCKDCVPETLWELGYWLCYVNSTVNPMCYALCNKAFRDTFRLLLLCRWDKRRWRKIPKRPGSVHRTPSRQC
* marks the source's active call; other numbers are inactive results. Shown are actives, neighbours in structure and some others; about 8.2% of the full set was active somewhere.

What do the screens show for `CCN1C=C(C(=O)OC)C(c2cccc(C)c2)C(C(=O)OC)=C1`?
SF1 activator: -20.5; D1 allo mod: -0.451; M1 ag: -0.0357; HePTP inh: 0.6; RORA act: -3.1; M1 antag: -0.322

How did CCCCn1nnc(NC(=O)c2cc3ccccc3o2)n1 do in these assays?
SF1 activator: 31.1; D1 allo mod: 0.413; M1 ag: 0.368; HePTP inh: 5.4; RORA act: 15.4; M1 antag: -1.41

How did Cc1ccccc1Cn1ccc(NC(=O)CCSc2nc(-c3ccco3)cc(C(F)(F)F)n2)n1 do in these assays?
SF1 activator: -7.0; D1 allo mod: -0.28; M1 ag: 0.83; HePTP inh: 10.8; RORA act: 8.5; M1 antag: 0.0503

How did CCc1c(C)nc2ncnn2c1NCCc1ccc(OC)c(OC)c1 do in these assays?
SF1 activator: -3.4; D1 allo mod: -1.71; M1 ag: -0.267; HePTP inh: 12.6; RORA act: -14.3; M1 antag: 0.0681

What do the screens show for `Cc1ccc(NC(=O)c2ccccc2F)nc1`?
SF1 activator: -4.1; D1 allo mod: -3.01*; M1 ag: -0.636; HePTP inh: -0.9; RORA act: 20.8; M1 antag: 0.268

Results for O=C(COC(=O)C1CCN(C(=O)c2ccc(Cl)cc2)CC1)c1ccco1 ?
SF1 activator: -5.5; D1 allo mod: 0.356; M1 ag: 0.34; HePTP inh: -3.3; RORA act: -12.1; M1 antag: -0.989

What do the screens show for `CCOC(=O)C1CCCN(c2c(NCCN(C)Cc3ccccc3)c(=O)c2=O)C1` (stereo not given)?
SF1 activator: -3.6; D1 allo mod: 0.00458; M1 ag: -0.586; HePTP inh: 8.3; RORA act: 2.8; M1 antag: -0.54

Results for Cc1nn(C)c(C)c1NC(=O)CSc1nc(Cc2ccccc2)nc2c1cnn2-c1ccccc1 ?
SF1 activator: -15.1; D1 allo mod: 1.95; M1 ag: 0.00519; HePTP inh: 11.0; RORA act: -1.0; M1 antag: 0.951

What do the screens show for `O=C(Nc1cnc2ccccc2c1)N1CCCCC1`?
SF1 activator: 33.0; D1 allo mod: -2.07; M1 ag: 0.917; HePTP inh: -1.2; RORA act: 72.0*; M1 antag: 0.745

What do the screens show for `CCn1c(SCc2nnc(-c3ccccc3)o2)nnc1-c1ccc(S(=O)(=O)N2CCCC2)cc1`?
SF1 activator: -4.6; D1 allo mod: -1.47; M1 ag: 0.0111; HePTP inh: 5.5; RORA act: -0.8; M1 antag: -0.392

What do the screens show for `Cc1cccc(NCc2nc(-c3ccccc3)no2)c1`?
SF1 activator: -7.9; D1 allo mod: 1.39; M1 ag: 0.138; HePTP inh: 6.9; RORA act: 29.6; M1 antag: 0.853

How did O=C(Cc1cccs1)NCc1cccnc1 do in these assays?
HePTP inh: -2.3

How did CC1CCCN(c2ccc(C(=O)NCc3cccs3)cn2)C1 (stereo not given) do in these assays?
SF1 activator: 70.2*; D1 allo mod: 0.169; M1 ag: 1.16; HePTP inh: 13.0; RORA act: 56.3*; M1 antag: 0.271

Results for O=C(O)C1CC(=O)N(CCOc2ccccc2)C1 (stereo not given) ?
SF1 activator: -5.3; M1 ag: -0.00353; HePTP inh: 15.6; RORA act: -19.5; M1 antag: 1.03

Results for Cc1cc(C)c2c(=O)[nH]n(C3CC(C)N(C)CC3C)c2n1 (stereo not given) ?
SF1 activator: -19.9; D1 allo mod: -1.93*; M1 ag: 1.34; HePTP inh: 4.0; RORA act: -10.3; M1 antag: -0.775

How did COc1cc(/C=N\NC(=O)c2ccc(Br)cc2)ccc1OCc1ccccc1 do in these assays?
HePTP inh: -13.8

What do the screens show for `Cc1c(C#N)c2ncn(Cc3ccccc3)c(=O)c2n1-c1ccccc1`?
SF1 activator: -9.7; D1 allo mod: 13.3*; M1 ag: 0.278; HePTP inh: 7.8; RORA act: 12.3; M1 antag: -0.0126

Results for c1ccc(CN2C3=NCCN3c3ccccc32)cc1 ?
HePTP inh: 5.1

How did CCn1cc(S(=O)(=O)CC(=O)NC2CCCCC2)c2ccccc21 do in these assays?
SF1 activator: 1.0; D1 allo mod: 1.17; M1 ag: 1.05; HePTP inh: 8.9; RORA act: -13.2; M1 antag: 3.15*

How did COc1ccc2c(c1)CC/C2=N\OC(=O)c1ccccc1OC do in these assays?
HePTP inh: 10.2

Results for O=C(Nc1ccccc1C(=O)N=Nc1c(O)[nH]c2ccc([N+](=O)[O-])cc12)c1ccccc1 ?
HePTP inh: -1.6

Results for CC(=O)c1c(C)[nH]c(C(=O)CSc2nnc(CN3CCCCCC3=O)n2-c2ccccn2)c1C ?
SF1 activator: 10.1; D1 allo mod: -0.513; M1 ag: 0.115; HePTP inh: -2.4; RORA act: -1.7; M1 antag: -0.0168

How did Cn1c(C(=O)NCCCN2CCN(c3ccc(F)cc3)CC2)cc2c(=O)n(C)c3ccccc3c21 do in these assays?
SF1 activator: -39.6; D1 allo mod: -5.2*; M1 ag: -0.0298; HePTP inh: 14.9; RORA act: 1.6; M1 antag: -0.327

How did Cn1c(CSc2nc3ccccc3s2)nc2ccccc21 do in these assays?
SF1 activator: 70.7*; D1 allo mod: 0.0296; M1 ag: -0.63; HePTP inh: -8.2; RORA act: 26.7; M1 antag: -0.12

How did O=C(NC1CCCCCC1)c1ccc(N2CCCC2=O)cc1 do in these assays?
SF1 activator: 53.6*; D1 allo mod: -2.88; M1 ag: 0.324; HePTP inh: -5.2; RORA act: 29.4; M1 antag: -0.0288

What do the screens show for `Cc1nn2cc(-c3ccc(N)cc3)nc2s1`?
SF1 activator: 88.5*; D1 allo mod: 1.97; M1 ag: -0.412; HePTP inh: 10.5; RORA act: 22.4; M1 antag: -0.441

How did COC(=O)c1ccc(NC(=O)Cn2nnc3ccccc32)cc1 do in these assays?
SF1 activator: 75.6*; D1 allo mod: -0.178; M1 ag: -0.0225; HePTP inh: 4.1; RORA act: 42.2; M1 antag: 0.643

What do the screens show for `CC(C)C1=NN2C(=N)/C(=C/c3ccc(-c4ccc([N+](=O)[O-])cc4)o3)C(=O)N=C2S1`?
HePTP inh: 78.7*

Results for COC(=O)c1ccc(C(=O)OC)c(NC(=O)c2cc(Cl)ccc2Cl)c1 ?
HePTP inh: 102.1*

What do the screens show for `O=C(N=Nc1c(O)[nH]c2ccc([N+](=O)[O-])cc12)c1ccc2c(c1)OCO2`?
HePTP inh: 102.1*

What do the screens show for `CC1CN(CC(=O)N2CCc3[nH]c4ccccc4c3C2)CC(C)O1` (stereo not given)?
SF1 activator: -7.0; D1 allo mod: 0.101; M1 ag: -1.03; HePTP inh: 4.1; RORA act: 0.7; M1 antag: 0.776

Results for COc1cccc(-c2cc(C(=O)N3CCCCC3C)no2)c1 (stereo not given) ?
SF1 activator: 86.0*; D1 allo mod: -1.45; M1 ag: -0.112; HePTP inh: 5.4; RORA act: 49.5*; M1 antag: 0.89

Results for Cn1c(=O)c(C(=O)NC2CCCCC2)c(O)c2ccccc21 ?
HePTP inh: 4.4

Bioassay records deposited in PubChem by several laboratories.
